Data from ChEMBL document CHEMBL3994644, “Discovery of AAT-008, a novel, potent, and selective prostaglandin EP4 receptor antagonist” (Bioorg Med Chem Lett, 2017).

Experiments:
[1] = target: T1, Prostaglandin E2 receptor EP4 subtype (Homo sapiens, UniProt P35408); assay: Antagonist activity at human EP4 receptor expressed in HEK293 cells assessed as inhibition of PGE2-induced cAMP level by HTS assay; format: functional, cell-based; conditions: for Kb: read-out: pA2 (converted)
[2] = Half life in human liver microsomes; format: ADME, microsome
[3] = target: T1, Prostaglandin E2 receptor EP4 subtype; assay: Displacement of [3H]PGE from human EP4 receptor expressed in HEK293 cell membranes
How it was run: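 Membrane binding assay using [3H]PGE2 with membranes from HEK-293 cells expressing human EP4. The value is expressed as Ki.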

[4] = Apparent permeability from apical to basolateral side in human Caco2 cells; format: ADME, cell-based; conditions: Caco-2
How it was run: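 Caco-2 monolayer permeability (Papp, apical to basolateral) was measured under constant pH, with the apical side at pH 6.5 and the basolateral side at pH 7.4.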

[5] = target: T2, Prostaglandin E2 receptor EP1 subtype (Homo sapiens, UniProt P34995); assay: Antagonist activity at human EP1 receptor
T2 sequence (P34995 whole entry): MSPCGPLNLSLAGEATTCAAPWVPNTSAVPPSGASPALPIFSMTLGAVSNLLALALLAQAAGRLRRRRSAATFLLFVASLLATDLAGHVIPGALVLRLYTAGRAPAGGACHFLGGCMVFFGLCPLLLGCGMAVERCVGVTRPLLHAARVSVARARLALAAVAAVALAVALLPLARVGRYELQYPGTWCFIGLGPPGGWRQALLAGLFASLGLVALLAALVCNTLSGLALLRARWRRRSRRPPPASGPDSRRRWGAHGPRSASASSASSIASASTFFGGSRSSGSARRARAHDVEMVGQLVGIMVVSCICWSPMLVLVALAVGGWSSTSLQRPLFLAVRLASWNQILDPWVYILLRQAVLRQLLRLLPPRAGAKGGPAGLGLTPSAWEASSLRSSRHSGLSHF

[6] = target: Prostaglandin E2 receptor EP2 subtype (Homo sapiens, UniProt P43116); assay: Antagonist activity at human EP2 receptor
Chain of Prostaglandin E2 receptor EP2 subtype (P43116 whole entry): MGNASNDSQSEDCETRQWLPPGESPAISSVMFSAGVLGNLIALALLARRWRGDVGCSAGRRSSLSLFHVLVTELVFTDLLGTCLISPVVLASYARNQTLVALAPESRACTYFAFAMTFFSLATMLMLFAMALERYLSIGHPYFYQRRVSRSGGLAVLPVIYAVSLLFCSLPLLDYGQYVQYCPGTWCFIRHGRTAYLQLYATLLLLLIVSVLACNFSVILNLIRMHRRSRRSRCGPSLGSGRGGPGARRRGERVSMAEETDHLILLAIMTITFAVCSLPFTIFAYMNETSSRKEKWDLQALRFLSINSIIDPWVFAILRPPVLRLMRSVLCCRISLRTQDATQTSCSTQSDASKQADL

[7] = target: T3, Prostaglandin E2 receptor EP3 subtype (Homo sapiens, UniProt P43115); assay: Antagonist activity at human EP3 receptor
T3 sequence (P43115 whole entry): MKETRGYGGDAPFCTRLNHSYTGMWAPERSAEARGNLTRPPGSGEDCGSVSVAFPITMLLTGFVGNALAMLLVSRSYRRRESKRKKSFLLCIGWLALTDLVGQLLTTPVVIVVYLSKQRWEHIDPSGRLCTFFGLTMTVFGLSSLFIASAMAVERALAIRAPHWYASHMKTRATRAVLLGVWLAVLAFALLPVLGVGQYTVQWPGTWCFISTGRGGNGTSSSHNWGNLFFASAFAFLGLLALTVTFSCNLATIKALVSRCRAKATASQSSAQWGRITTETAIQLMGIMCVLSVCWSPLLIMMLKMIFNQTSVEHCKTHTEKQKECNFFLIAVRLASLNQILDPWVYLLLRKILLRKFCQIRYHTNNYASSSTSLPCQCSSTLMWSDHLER

Rattus norvegicus [8] = assay: Analgesic activity in po dosed rat assessed as inhibition of carrageenan-induced mechanical hyperalgesia measured at 1 hr post dose; format: functional; conditions: read-out: MED
How it was run: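 Rats dosed orally. Mechanical hyperalgesia was induced with carrageenan and assessed 1 h post dose. The value is the minimum effective dose (MED, mg/kg PO).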

[9] = Solubility of the compound in pH 6.5 PBS; format: physicochemical
[10] = Apparent permeability from basolateral to apical side in human Caco2 cells; format: ADME, cell-based; conditions: Caco-2
How it was run: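 Caco-2 permeability was measured basolateral to apical under the same pH conditions as the apical-to-basolateral direction (apical 6.5, basolateral 7.4). Efflux ratio was derived from the two directions.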

[11] = Efflux ratio of apparent permeability in human Caco2 cells; format: ADME, cell-based; conditions: Caco-2
How it was run: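 Caco-2 human colon carcinoma monolayers. Permeability measured in both directions (apical to basolateral and basolateral to apical) under constant pH: apical pH 6.5, basolateral pH 7.4. Efflux ratio taken as Papp B→A divided by Papp A→B.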

[12] = Genotoxicity in CHL cells after 72 hrs using acridine orange stain by fluorescence microscopic based micronucleus test; format: toxicity, cell-based, Cricetulus griseus; conditions: chinese hamster
[13] = target: Prostaglandin E2 receptor EP4 subtype (Mus musculus, UniProt P32240); assay: Antagonist activity at mouse recombinant EP4 receptor assessed as inhibition of PGE2-induced cAMP level by cell based assay; format: functional; conditions: read-out: pA2 (converted)
Chain of Prostaglandin E2 receptor EP4 subtype (Mus musculus, UniProt P32240) (P32240 whole entry): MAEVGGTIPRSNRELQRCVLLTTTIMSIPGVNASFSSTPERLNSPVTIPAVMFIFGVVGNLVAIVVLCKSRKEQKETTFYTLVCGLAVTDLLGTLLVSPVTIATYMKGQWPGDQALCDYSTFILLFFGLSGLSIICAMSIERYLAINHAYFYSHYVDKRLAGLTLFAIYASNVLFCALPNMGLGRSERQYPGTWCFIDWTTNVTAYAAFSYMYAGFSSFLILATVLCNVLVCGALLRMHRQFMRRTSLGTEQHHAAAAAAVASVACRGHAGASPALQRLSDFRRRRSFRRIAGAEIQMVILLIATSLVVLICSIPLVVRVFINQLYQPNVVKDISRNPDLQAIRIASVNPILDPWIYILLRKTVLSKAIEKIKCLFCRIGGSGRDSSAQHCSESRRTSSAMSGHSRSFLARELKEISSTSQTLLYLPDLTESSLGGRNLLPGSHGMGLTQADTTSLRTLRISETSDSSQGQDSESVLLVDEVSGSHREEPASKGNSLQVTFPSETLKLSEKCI
How it was run: (§1)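 Functional antagonism was measured as inhibition of PGE2-induced cAMP in cells transfected with rodent EP4 (mouse or rat). The value is expressed as pA2.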

[14] = target: Prostaglandin E receptor 4 (Canis lupus familiaris, UniProt Q9TU16); assay: Antagonist activity at dog recombinant EP4 receptor
Chain of Prostaglandin E receptor 4 (Q9TU16 whole entry): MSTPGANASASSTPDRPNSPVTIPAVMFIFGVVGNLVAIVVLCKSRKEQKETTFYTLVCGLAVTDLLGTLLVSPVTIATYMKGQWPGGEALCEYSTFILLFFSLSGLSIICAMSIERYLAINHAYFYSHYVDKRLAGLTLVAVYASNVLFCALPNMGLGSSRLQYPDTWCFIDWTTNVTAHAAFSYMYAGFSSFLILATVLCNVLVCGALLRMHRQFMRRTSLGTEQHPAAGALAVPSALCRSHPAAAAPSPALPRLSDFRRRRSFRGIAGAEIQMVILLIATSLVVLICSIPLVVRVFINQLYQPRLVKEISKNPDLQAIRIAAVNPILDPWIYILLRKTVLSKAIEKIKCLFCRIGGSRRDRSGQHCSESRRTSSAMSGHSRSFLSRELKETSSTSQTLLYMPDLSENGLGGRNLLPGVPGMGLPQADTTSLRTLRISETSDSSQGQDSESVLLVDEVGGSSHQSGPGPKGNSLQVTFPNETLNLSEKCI

[15] = target: T4, Prostaglandin E2 receptor EP4 subtype (Rattus norvegicus, UniProt P43114); assay: Antagonist activity at rat recombinant EP4 receptor assessed as inhibition of PGE2-induced cAMP level by cell based assay; format: functional; conditions: read-out: pA2 (converted); how it was run: as §1
T4 sequence (P43114 whole entry): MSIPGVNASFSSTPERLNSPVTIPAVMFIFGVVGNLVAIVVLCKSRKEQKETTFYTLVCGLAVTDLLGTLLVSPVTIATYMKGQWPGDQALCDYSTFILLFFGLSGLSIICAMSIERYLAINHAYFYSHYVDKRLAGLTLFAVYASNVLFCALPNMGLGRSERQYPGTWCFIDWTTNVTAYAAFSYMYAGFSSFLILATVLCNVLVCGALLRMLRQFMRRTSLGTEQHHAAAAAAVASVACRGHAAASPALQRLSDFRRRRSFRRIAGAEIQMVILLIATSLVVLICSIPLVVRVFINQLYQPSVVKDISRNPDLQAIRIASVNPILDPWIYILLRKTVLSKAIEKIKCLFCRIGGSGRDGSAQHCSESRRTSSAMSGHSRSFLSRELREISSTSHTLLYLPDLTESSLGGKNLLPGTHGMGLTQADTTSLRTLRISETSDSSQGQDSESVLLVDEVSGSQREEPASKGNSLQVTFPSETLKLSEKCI

[16] = target: T4, Prostaglandin E2 receptor EP4 subtype; assay: Antagonist activity at rat recombinant EP4 receptor
Prostacyclin receptor = Prostacyclin receptor (Homo sapiens, UniProt P43119); assay: Antagonist activity at human IP receptor
Chain of Prostacyclin receptor (P43119 whole entry): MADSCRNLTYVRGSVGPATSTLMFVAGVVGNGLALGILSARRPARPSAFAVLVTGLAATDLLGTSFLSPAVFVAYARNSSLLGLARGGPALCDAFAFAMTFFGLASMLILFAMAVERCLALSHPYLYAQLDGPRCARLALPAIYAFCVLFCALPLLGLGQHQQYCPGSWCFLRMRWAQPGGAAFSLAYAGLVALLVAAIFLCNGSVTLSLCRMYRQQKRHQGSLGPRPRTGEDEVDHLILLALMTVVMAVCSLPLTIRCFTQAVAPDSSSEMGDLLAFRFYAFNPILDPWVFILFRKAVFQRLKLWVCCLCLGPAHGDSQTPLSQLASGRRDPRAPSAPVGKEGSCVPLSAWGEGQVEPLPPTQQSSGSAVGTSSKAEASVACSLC

Thromboxane A2 receptor = target: T5, Thromboxane A2 receptor (Homo sapiens, UniProt P21731); assay: Antagonist activity at human platelet TP receptor
T5 sequence (P21731 whole entry): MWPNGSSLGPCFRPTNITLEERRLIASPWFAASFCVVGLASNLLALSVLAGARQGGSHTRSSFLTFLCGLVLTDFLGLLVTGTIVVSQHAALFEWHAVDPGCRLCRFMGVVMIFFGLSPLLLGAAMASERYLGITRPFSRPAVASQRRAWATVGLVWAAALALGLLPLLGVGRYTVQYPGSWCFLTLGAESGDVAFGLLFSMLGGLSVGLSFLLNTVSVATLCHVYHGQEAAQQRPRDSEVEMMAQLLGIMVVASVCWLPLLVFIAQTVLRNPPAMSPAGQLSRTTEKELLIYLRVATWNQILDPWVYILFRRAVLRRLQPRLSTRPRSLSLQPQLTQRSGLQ

[17] = Antagonist activity at human DP receptor
[18] = target: Prostaglandin F2-alpha receptor (Homo sapiens, UniProt P43088); assay: Antagonist activity at human FP receptor
Chain of Prostaglandin F2-alpha receptor (P43088 whole entry): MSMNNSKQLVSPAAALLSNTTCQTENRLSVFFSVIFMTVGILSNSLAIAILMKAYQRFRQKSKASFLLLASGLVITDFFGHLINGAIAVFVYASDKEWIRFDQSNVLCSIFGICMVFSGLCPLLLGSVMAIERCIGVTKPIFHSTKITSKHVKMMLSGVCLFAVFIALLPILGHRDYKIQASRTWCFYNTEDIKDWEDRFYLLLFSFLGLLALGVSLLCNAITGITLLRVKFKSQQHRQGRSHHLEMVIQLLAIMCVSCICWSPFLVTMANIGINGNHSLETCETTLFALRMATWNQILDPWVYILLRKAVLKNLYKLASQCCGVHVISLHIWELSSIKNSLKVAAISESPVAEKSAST

Rattus norvegicus [19] = assay: Analgesic activity in po dosed rat model of chronic inflammatory pain assessed as inhibition of CFA-induced weight bearing deficit; format: functional; conditions: read-out: MED
How it was run: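 Chronic inflammatory pain was modelled in rats with CFA and read out as weight bearing deficit after oral dosing. The value is the minimum effective dose (MED, mg/kg PO).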

T1 sequence (P35408 whole entry): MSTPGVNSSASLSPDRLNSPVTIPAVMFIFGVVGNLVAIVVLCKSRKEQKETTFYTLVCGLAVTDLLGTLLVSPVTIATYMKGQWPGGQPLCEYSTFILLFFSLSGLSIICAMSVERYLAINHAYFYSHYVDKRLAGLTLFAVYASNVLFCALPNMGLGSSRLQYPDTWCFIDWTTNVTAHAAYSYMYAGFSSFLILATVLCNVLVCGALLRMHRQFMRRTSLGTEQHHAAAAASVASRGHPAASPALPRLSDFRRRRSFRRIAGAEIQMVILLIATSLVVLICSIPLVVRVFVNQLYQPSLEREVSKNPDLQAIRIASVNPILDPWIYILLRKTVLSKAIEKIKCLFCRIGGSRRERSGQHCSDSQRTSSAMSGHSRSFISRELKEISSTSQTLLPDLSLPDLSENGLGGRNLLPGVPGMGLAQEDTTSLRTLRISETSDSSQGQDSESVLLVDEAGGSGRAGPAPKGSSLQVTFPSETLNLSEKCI

C[C@H](NC(=O)c1cc(Cl)cnc1Oc1cc(F)ccc1F)c1ccc(C(=O)O)cc1
IC50 [1]: < 0.05 µM

C[C@H](NC(=O)c1cc(Cl)ccc1Oc1cccc(F)c1)c1ccc(C(=O)O)cc1
IC50 [1]: 0.0306 µM
Kb [1]: 0.00126 µM
half-life [2]: > 2 h
IC50 [3]: 0.00876 µM
Papp A→B [4]: 419 nm/s
IC50 [5]: > 20 µM
IC50 [6]: 1.62 µM
IC50 [7]: > 20 µM
minimal effective dose (Rattus norvegicus [8]): 10 mg/kg

O=C(O)c1ccc(CNC(=O)c2cc(F)cnc2Oc2ccc(F)cc2)cc1
IC50 [1]: 0.575 µM
half-life [2]: > 2 h
solubility [9]: > 10 µM
IC50 [3]: 0.104 µM
Ki [3]: 0.073 µM
Papp A→B [4]: 253 nm/s
IC50 [5]: > 20 µM
IC50 [6]: > 20 µM
IC50 [7]: > 20 µM

O=C(O)c1ccc(CNC(=O)c2cc(F)ccc2Oc2ccc(F)cc2)cc1
IC50 [1]: 0.317 µM
IC50 [3]: 0.124 µM
Papp A→B [4]: 363 nm/s
IC50 [5]: > 20 µM
IC50 [6]: 0.236 µM
IC50 [7]: > 20 µM

C[C@H](NC(=O)c1cc(Cl)cnc1Oc1ccccc1F)c1ccc(C(=O)O)cc1
IC50 [1]: 0.0614 µM

C[C@H](NC(=O)c1cc(Cl)cnc1Oc1cccc(C#N)c1)c1ccc(C(=O)O)cc1
IC50 [1]: 0.0362 µM
half-life [2]: > 2 h
IC50 [3]: 0.0134 µM
Papp B→A [10]: 258 nm/s
efflux ratio [11]: 40
Papp A→B [4]: 6.44 nm/s
Activity [12]: Toxic
IC50 [5]: > 20 µM
IC50 [6]: 3.32 µM
IC50 [7]: > 20 µM

COc1cccc(Oc2ncc(Cl)cc2C(=O)N[C@@H](C)c2ccc(C(=O)O)cc2)c1
IC50 [1]: 0.34 µM

C[C@H](NC(=O)c1cc(Cl)cnc1Oc1ccc(Cl)cc1)c1ccc(C(=O)O)cc1
IC50 [1]: 0.0943 µM

O=C(O)c1ccc(CNC(=O)c2cc(Cl)ccc2Oc2ccc(F)cc2)cc1
IC50 [1]: 0.101 µM
IC50 [3]: 0.0216 µM
Papp A→B [4]: 514 nm/s

CCc1nc2c(C)nc(C)cc2n1-c1ccc(CCNC(=O)NS(=O)(=O)c2ccc(C)cc2)cc1 [GRAPIPRANT]
Kb [13]: 0.00776 µM
Ki [14]: 0.024 µM
Kb [15]: 0.00646 µM
Ki [16]: 0.02 µM
Ki (Prostacyclin receptor): > 5 µM
Ki (Thromboxane A2 receptor): > 5 µM
Kb [1]: 0.00479 µM
Ki [3]: 0.013 µM
Ki [5]: > 5 µM
Ki [6]: > 5 µM
Ki [7]: > 5 µM
minimal effective dose (Rattus norvegicus [8]): 30 mg/kg
Ki [17]: 2.93 µM
Ki [18]: > 5 µM
minimal effective dose (Rattus norvegicus [19]): 20 mg/kg

Cc1cnc(Oc2ccc(F)cc2)c(C(=O)NCc2ccc(C(=O)O)cc2)c1
IC50 [1]: 2.94 µM

C[C@H](NC(=O)c1cc(Cl)cnc1Oc1cccc(OC(F)(F)F)c1)c1ccc(C(=O)O)cc1
IC50 [1]: 1.79 µM

O=C(O)c1ccc(CNC(=O)c2cccc(OCc3nc4cc(F)ccc4s3)c2)cc1
IC50 [1]: 0.37 µM
half-life [2]: > 2 h
solubility [9]: > 10 µM

C[C@H](NC(=O)c1cc(Cl)cnc1Oc1ccc(F)cc1)c1ccc(C(=O)O)cc1
IC50 [1]: 0.0259 µM
Kb [1]: 0.00245 µM
half-life [2]: > 2 h
IC50 [3]: 0.00968 µM
Papp A→B [4]: 303 nm/s
IC50 [5]: > 20 µM
IC50 [6]: 4.36 µM
IC50 [7]: > 20 µM
minimal effective dose (Rattus norvegicus [8]): 10 mg/kg

C[C@H](NC(=O)c1cc(Cl)cnc1Oc1cncc(F)c1)c1ccc(C(=O)O)cc1
IC50 [1]: 0.175 µM

C[C@H](NC(=O)c1cc(Cl)cnc1Oc1cncc(Cl)c1)c1ccc(C(=O)O)cc1
IC50 [1]: 0.137 µM

C[C@H](NC(=O)c1cc(Cl)ccc1Oc1ccc(F)cc1)c1ccc(C(=O)O)cc1
IC50 [1]: 0.0382 µM
Kb [1]: 0.00178 µM
half-life [2]: > 2 h
IC50 [3]: 0.00659 µM
Papp A→B [4]: 324 nm/s
IC50 [5]: > 20 µM
IC50 [6]: 0.709 µM
IC50 [7]: > 20 µM
minimal effective dose (Rattus norvegicus [8]): 10 mg/kg

C[C@@H](NC(=O)c1cc(Cl)cnc1Oc1ccc(F)cc1)c1ccc(C(=O)O)cc1
IC50 [1]: 1.21 µM
Papp A→B [4]: 253 nm/s

CC(C)(NC(=O)c1cc(F)cnc1Oc1ccc(F)cc1)c1ccc(C(=O)O)cc1
IC50 [3]: 0.545 µM
Papp A→B [4]: 363 nm/s

C[C@H](NC(=O)c1cc(Cl)cnc1Oc1cccc(F)c1F)c1ccc(C(=O)O)cc1
IC50 [1]: < 0.05 µM

C[C@H](NC(=O)c1cc(Cl)cnc1Oc1ccc(F)c(F)c1)c1ccc(C(=O)O)cc1
IC50 [1]: < 0.05 µM

Cc1ccc(C(=O)NCc2ccc(C(=O)O)cc2)c(Oc2ccc(F)cc2)n1
IC50 [1]: > 5 µM

O=C(NCc1ccc(C(=O)NS(=O)(=O)c2cccc(Cl)c2)cc1)c1cccc(OCc2nc3cc(F)ccc3s2)c1
IC50 [1]: 0.302 µM

C[C@H](NC(=O)c1cc(Cl)cnc1Oc1cc(F)cc(F)c1)c1ccc(C(=O)O)cc1
IC50 [1]: < 0.05 µM

C[C@H](NC(=O)c1cc(Cl)cnc1Oc1ccccc1Cl)c1ccc(C(=O)O)cc1
IC50 [1]: 0.0935 µM

O=C(O)c1ccc(CNC(=O)c2cc(Cl)cnc2Oc2ccc(F)cc2)cc1
IC50 [1]: 0.254 µM
IC50 [3]: 0.0379 µM
Papp A→B [4]: 201 nm/s
IC50 [5]: > 20 µM
IC50 [6]: 1.29 µM
IC50 [7]: > 20 µM

CSc1cccc(Oc2ncc(Cl)cc2C(=O)N[C@@H](C)c2ccc(C(=O)O)cc2)c1
IC50 [1]: 0.4 µM

C[C@H](NC(=O)c1cc(F)cnc1Oc1ccc(F)cc1)c1ccc(C(=O)O)cc1
IC50 [1]: 0.143 µM
IC50 [3]: 0.0287 µM
Papp A→B [4]: 302 nm/s

C[C@H](NC(=O)c1cc(Cl)cnc1Oc1cccc(Cl)c1)c1ccc(C(=O)O)cc1
IC50 [1]: 0.0218 µM
half-life [2]: > 2 h
IC50 [3]: 0.00502 µM

CCC(NC(=O)c1cc(F)cnc1Oc1ccc(F)cc1)c1ccc(C(=O)O)cc1 (racemic)
IC50 [3]: 0.181 µM
Papp A→B [4]: 201 nm/s

C[C@H](NC(=O)c1cc(Cl)ccc1Oc1cccc(Cl)c1)c1ccc(C(=O)O)cc1
IC50 [1]: 0.0411 µM

C[C@H](NC(=O)c1cc(Cl)cnc1Oc1cccc(C(F)(F)F)c1)c1ccc(C(=O)O)cc1
IC50 [1]: 0.0604 µM
